How the values were obtained:
Format in all cases: functional
Conditions in all cases: read-out: GI
HL-60 = experiment: Antitumor activity against human HL-60 cells assessed as growth inhibition at 10 uM relative to control
In short: (§1)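 After drug addition, plates were incubated 48 h at 37 °C under 5% CO2. Adherent cells were fixed with cold TCA (10% final, 60 min, 4 °C) and suspension cells with 16% final TCA. Staining used 0.4% SRB in 1% acetic acid, solubilized in 10 mM trizma, read at A515. Percent growth was calculated from time-zero, control and treated absorbances.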

HCT-15 = experiment: Antitumor activity against human HCT-15 cells assessed as growth inhibition at 10 uM relative to control; in short: as §1
DU-145 = experiment: Antitumor activity against human DU-145 cells assessed as growth inhibition at 10 uM relative to control; in short: as §1
SK-MEL-2 = experiment: Antitumor activity against human SK-MEL-2 cells assessed as growth inhibition at 10 uM relative to control; in short: as §1
U-251 = experiment: Antitumor activity against human U-251 cells assessed as growth inhibition at 10 uM relative to control
In short: (§2)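 Drug exposure 48 h at 37 °C, 5% CO2. Adherent cells fixed with cold TCA (10% final), suspension cells with TCA (16% final). Stained with 0.4% SRB in 1% acetic acid, dissolved in 10 mM Tris, A515. Growth relative to time-zero and untreated control.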

786-0 = experiment: Antitumor activity against human 786-0 cells assessed as growth inhibition at 10 uM relative to control; in short: as §1
HCT-116 = experiment: Antitumor activity against human HCT-116 cells assessed as growth inhibition at 10 uM relative to control; in short: as §1
HOP-62 = experiment: Antitumor activity against human HOP-62 cells assessed as growth inhibition at 10 uM relative to control; in short: as §1
OVCAR-4 = experiment: Antitumor activity against human OVCAR-4 cells assessed as growth inhibition at 10 uM relative to control; in short: as §1
SNB-19 = experiment: Antitumor activity against human SNB-19 cells assessed as growth inhibition at 10 uM relative to control; in short: as §2
SK-MEL-5 = experiment: Antitumor activity against human SK-MEL-5 cells assessed as growth inhibition at 10 uM relative to control; in short: as §2
EKVX = experiment: Antitumor activity against human EKVX cells assessed as growth inhibition at 10 uM relative to control; in short: as §1
IGROV-1 = experiment: Antitumor activity against human IGROV-1 cells assessed as growth inhibition at 10 uM relative to control; in short: as §1
K562 = experiment: Antitumor activity against human K562 cells assessed as growth inhibition at 10 uM relative to control; in short: as §1
MDA-MB-231 = experiment: Antitumor activity against human MDA-MB-231 cells assessed as growth inhibition at 10 uM relative to control; in short: as §1
M14 = experiment: Antitumor activity against human M14 cells assessed as growth inhibition at 10 uM relative to control; in short: as §1
OVCAR-8 = experiment: Antitumor activity against human OVCAR-8 cells assessed as growth inhibition at 10 uM relative to control; in short: as §1
RXF 393 = experiment: Antitumor activity against human RXF 393 cells assessed as growth inhibition at 10 uM relative to control; in short: as §1
UACC-257 = experiment: Antitumor activity against human UACC-257 cells assessed as growth inhibition at 10 uM relative to control; in short: as §2
SK-OV-3 = experiment: Antitumor activity against human SK-OV-3 cells assessed as growth inhibition at 10 uM relative to control; in short: as §2
CAKI-1 = experiment: Antitumor activity against human CAKI-1 cells assessed as growth inhibition at 10 uM relative to control; in short: as §1
SF-268 = experiment: Antitumor activity against human SF-268 cells assessed as growth inhibition at 10 uM relative to control; in short: as §1
HCC 2998 = experiment: Antitumor activity against human HCC 2998 cells assessed as growth inhibition at 10 uM relative to control; in short: as §1
MDA-MB-435 = experiment: Antitumor activity against human MDA-MB-435 cells assessed as growth inhibition at 10 uM relative to control; in short: as §1
A549 = experiment: Antitumor activity against human A549 cells assessed as growth inhibition at 10 uM relative to control; in short: as §1
SF-295 = experiment: Antitumor activity against human SF-295 cells assessed as growth inhibition at 10 uM relative to control; in short: as §1
SF-539 = experiment: Antitumor activity against human SF-539 cells assessed as growth inhibition at 10 uM relative to control; in short: as §1
BT-549 = experiment: Antitumor activity against human BT-549 cells assessed as growth inhibition at 10 uM relative to control; in short: as §1
Hs-578T = experiment: Antitumor activity against human Hs-578T cells assessed as growth inhibition at 10 uM relative to control; in short: as §1
MCF7 = experiment: Antitumor activity against human MCF7 cells assessed as growth inhibition at 10 uM relative to control; in short: as §1
PC-3 = experiment: Antitumor activity against human PC-3 cells assessed as growth inhibition at 10 uM relative to control; in short: as §1
NCI-H226 = experiment: Antitumor activity against human NCI-H226 cells assessed as growth inhibition at 10 uM relative to control; in short: as §1
LOX IMVI = experiment: Antitumor activity against human LOX IMVI cells assessed as growth inhibition at 10 uM relative to control; in short: as §1
UO-31 = experiment: Antitumor activity against human UO-31 cells assessed as growth inhibition at 10 uM relative to control; in short: as §2
MOLT-4 = experiment: Antitumor activity against human MOLT-4 cells assessed as growth inhibition at 10 uM relative to control; in short: as §1
NCI-H322M = experiment: Antitumor activity against human NCI-H322M cells assessed as growth inhibition at 10 uM relative to control; in short: as §1
OVCAR-3 = experiment: Antitumor activity against human OVCAR-3 cells assessed as growth inhibition at 10 uM relative to control; in short: as §1
NCI-H522 = experiment: Antitumor activity against human NCI-H522 cells assessed as growth inhibition at 10 uM relative to control; in short: as §1
COLO 205 = experiment: Antitumor activity against human COLO 205 cells assessed as growth inhibition at 10 uM relative to control; in short: as §1
HOP-92 = experiment: Antitumor activity against human HOP-92 cells assessed as growth inhibition at 10 uM relative to control; in short: as §1
NCI-H23 = experiment: Antitumor activity against human NCI-H23 cells assessed as growth inhibition at 10 uM relative to control; in short: as §1
A498 = experiment: Antitumor activity against human A498 cells assessed as growth inhibition at 10 uM relative to control; in short: as §1
OVCAR-5 = experiment: Antitumor activity against human OVCAR-5 cells assessed as growth inhibition at 10 uM relative to control; in short: as §1
TK-10 = experiment: Antitumor activity against human TK-10 cells assessed as growth inhibition at 10 uM relative to control; in short: as §2
SR = experiment: Antitumor activity against human SR cells assessed as growth inhibition at 10 uM relative to control; in short: as §2
SNB-75 = experiment: Antitumor activity against human SNB-75 cells assessed as growth inhibition at 10 uM relative to control; in short: as §2

**Q.** What does the source list for `N#Cc1c(-c2ccc(Cl)cc2)nc(NN2C(=O)c3ccccc3C2=O)nc1N1CCOCC1`?
**A.** inhibition of growth at 10 µM (HL-60): < 1%; inhibition of growth at 10 µM (HCT-15): < 1%; inhibition of growth at 10 µM (DU-145): < 1%; inhibition of growth at 10 µM (SK-MEL-2): < 1%; inhibition of growth at 10 µM (U-251): < 1%; inhibition of growth at 10 µM (786-0): < 1%; inhibition of growth at 10 µM (HCT-116): < 1%; inhibition of growth at 10 µM (HOP-62): < 1%; inhibition of growth at 10 µM (OVCAR-4): < 1%; inhibition of growth at 10 µM (SNB-19): < 1%; inhibition of growth at 10 µM (SK-MEL-5): < 1%; inhibition of growth at 10 µM (EKVX): < 1%; inhibition of growth at 10 µM (IGROV-1): < 1%; inhibition of growth at 10 µM (K562): < 1%; inhibition of growth at 10 µM (MDA-MB-231): < 1%; inhibition of growth at 10 µM (M14): < 1%; inhibition of growth at 10 µM (OVCAR-8): < 1%; inhibition of growth at 10 µM (RXF 393): < 1%; inhibition of growth at 10 µM (UACC-257): < 1%; inhibition of growth at 10 µM (SK-OV-3): < 1%; inhibition of growth at 10 µM (CAKI-1): < 1%; inhibition of growth at 10 µM (SF-268): < 1%; inhibition of growth at 10 µM (HCC 2998): < 1%; inhibition of growth at 10 µM (MDA-MB-435): < 1%; inhibition of growth at 10 µM (A549): < 1%; inhibition of growth at 10 µM (SF-295): < 1%; inhibition of growth at 10 µM (SF-539): < 1%; inhibition of growth at 10 µM (BT-549): < 1%; inhibition of growth at 10 µM (Hs-578T): < 1%; inhibition of growth at 10 µM (MCF7): 1%; inhibition of growth at 10 µM (PC-3): < 1%; inhibition of growth at 10 µM (NCI-H226): < 1%; inhibition of growth at 10 µM (LOX IMVI): < 1%; inhibition of growth at 10 µM (UO-31): 15.6%; inhibition of growth at 10 µM (MOLT-4): < 1%; inhibition of growth at 10 µM (NCI-H322M): < 1%; inhibition of growth at 10 µM (OVCAR-3): < 1%; inhibition of growth at 10 µM (NCI-H522): < 1%; inhibition of growth at 10 µM (COLO 205): < 1%; inhibition of growth at 10 µM (HOP-92): < 1%; inhibition of growth at 10 µM (NCI-H23): < 1%; inhibition of growth at 10 µM (A498): < 1%; inhibition of growth at 10 µM (OVCAR-5): < 1%; inhibition of growth at 10 µM (TK-10): < 1%; inhibition of growth at 10 µM (SR): 16%; inhibition of growth at 10 µM (SNB-75): 15.4%

From ChEMBL document CHEMBL5376013, “Design, synthesis and biological evaluation of novel morpholinopyrimidine-5-carbonitrile derivatives as dual PI3K/mTOR inhibitors” (RSC Med Chem, 2024)
